# Published values gathered from unrelated publications.
# Protocols differ between the studies behind these lines.
# Target: LIM domain kinase 2 (LIMK2, Homo sapiens, UniProt P53671)
Structure (SMILES),assay,setting,remaining binding
COc1cnc(Nc2cccc(S(N)(=O)=O)c2)nc1N1CCN(c2ccccc2)C(=O)C1,"binding, competition with immobilised ligand",1 µM,100%
CN(CCCC(F)(F)F)c1nccc(-c2cnn3ncccc23)n1,binding,1 µM,95%
CCN1CCN(Cc2ccc(C(=O)Nc3ccc(C)c(Oc4ccc5c(c4)CC(=O)N5)c3)cc2C(F)(F)F)CC1,"binding, competition with immobilised ligand",1 µM,100%
CNC(=O)[C@@H]1CC[C@@H](n2c(-c3ccc4cnccc4c3)nc3ccc(C(=O)NCc4cccc(C(N)=O)c4)cc32)C1,"binding, competition with immobilised ligand",1 µM,100%
CCC(=O)N[C@H]1CC[C@@H](C(=O)N(C)c2ccc(-c3nc4ccccc4o3)cc2)C1,"cell-free assay, competition with immobilised ligand",1 µM,100%
N[C@@H]1CCN(c2nccc(-c3cnn4ncccc34)n2)C1,binding,1 µM,100%
O=C(Nc1ccc(Oc2ccc(F)cc2)cc1)N1CCc2ncccc2[C@H]1c1ccc(F)cc1,"cell-free assay, competition with immobilised ligand",1 µM,93%
O=C(c1ccc(Nc2ncc(Cl)c(-c3ccc(Cl)s3)n2)cc1)N1CCC(N2CCCC2)CC1,"binding, competition with immobilised ligand",1 µM,38%
CC(=O)N1CCC(c2ccc(C(=O)NC3=NCCN3)cc2C(F)(F)F)CC1,"cell-free assay, competition with immobilised ligand",1 µM,98%
O=C(NCCCN1CCOCC1)c1ccc(Nc2ncc(Cl)c(-c3ccc(Cl)s3)n2)cc1,"binding, competition with immobilised ligand",1 µM,83%
FC(F)(F)Oc1cccc(-c2cnc3ccc(-c4ccncc4)nn23)c1,"cell-free assay, competition with immobilised ligand",5 µM,69%
CC1CCCN1c1nccc(-c2cnn3ncccc23)n1 (stereo not shown),binding,1 µM,96%
O=c1nc(-c2ccccn2)sc2ccccc12,"binding, competition with immobilised ligand",1 µM,100%
CN(c1nccc(-c2cnn3ncccc23)n1)C1CC1,binding,1 µM,100%
O=C(Nc1c[nH]nc1C(=O)NC1CCNCC1)c1cc(F)cc(F)c1,"binding, competition with immobilised ligand",1 µM,97%
CN(C)c1ncnc(-c2ccc3nc(Nc4cc(CN5CCN(C(=O)CC(F)(F)F)CC5)ccn4)[nH]c3c2)c1Cl,"cell-free assay, competition with immobilised ligand",1 µM,100%
C=CC(=O)N1CCC(C(=O)NCC(=O)N2CCN(c3nc(-c4cnc(N)nc4C(F)F)nc(N4CCOCC4)n3)CC2)CC1,"binding, competition with immobilised ligand",1 µM,97%
CNC(=O)c1ccc(Nc2ncc(C(F)(F)F)c(NCc3nccnc3N(C)S(C)(=O)=O)n2)cc1,"cell-free assay, competition with immobilised ligand",0.1 µM,87%
C[C@H]1CCN(c2nccc(-c3cnn4ncccc34)n2)C1,binding,1 µM,75%
O=C(NCCCN1CCOCC1)c1ccc(Nc2nccc(-c3cc4ccccc4s3)n2)cc1,"binding, competition with immobilised ligand",1 µM,59%
F[C@@H]1CCN(c2nccc(-c3cnn4ncccc34)n2)C1,binding,1 µM,85%
CNCc1ccccc1-c1csc([C@@H](C)Nc2nc(C)nc3cc(OC)c(OC)cc23)c1,"cell-free assay, competition with immobilised ligand",1 µM,96%
